From ChEMBL document CHEMBL2016576, “Design, synthesis and structure-activity-relationship of 1,5-tetrahydronaphthyridines as CETP inhibitors” (Bioorg Med Chem Lett, 2012)

Assays:
[1] = Clearance in cynomolgus monkey at 1 mg/kg, iv and 3 mg/kg, po after 72 hrs; assay type: ADME, organism-based, Macaca fascicularis; conditions: in vivo
[2] = Clearance in Sprague-Dawley rat at 1 mg/kg, iv and 3 mg/kg, po after 72 hrs; assay type: ADME, organism-based; conditions: in vivo
[3] = molecular target: T1, Cholesteryl ester transfer protein (Homo sapiens, UniProt P11597); assay: Inhibition of CETP in human plasma assessed as reduction in fluorescent intensity by fluorescence analysis
T1 sequence (P11597 whole entry): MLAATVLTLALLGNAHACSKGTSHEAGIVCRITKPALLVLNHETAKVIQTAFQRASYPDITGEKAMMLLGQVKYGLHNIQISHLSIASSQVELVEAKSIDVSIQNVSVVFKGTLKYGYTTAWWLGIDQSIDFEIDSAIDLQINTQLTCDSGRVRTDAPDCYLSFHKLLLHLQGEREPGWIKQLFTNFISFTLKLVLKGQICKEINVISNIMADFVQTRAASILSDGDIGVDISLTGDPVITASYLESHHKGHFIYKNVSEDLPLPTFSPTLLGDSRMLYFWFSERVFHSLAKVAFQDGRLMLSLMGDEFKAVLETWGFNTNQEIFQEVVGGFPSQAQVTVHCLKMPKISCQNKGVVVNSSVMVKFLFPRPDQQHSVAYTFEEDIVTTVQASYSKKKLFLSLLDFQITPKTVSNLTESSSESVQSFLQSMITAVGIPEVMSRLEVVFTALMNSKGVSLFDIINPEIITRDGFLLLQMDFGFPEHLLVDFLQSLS

[4] = Oral bioavailability in Sprague-Dawley rat at 3 mg/kg after 72 hrs; assay type: ADME, organism-based; conditions: in vivo
[5] = Oral bioavailability in cynomolgus monkey at 3 mg/kg after 72 hrs; assay type: ADME, organism-based, Macaca fascicularis; conditions: in vivo
Mus musculus [6] = assay: Ex-vivo inhibition of CETP activity in transgenic mouse harboring human CETP/human ApoA1 gene at 30 mg/kg, po measured after 8 hrs; assay type: functional
Procedure, shortened: (§1)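 Male hCETP/hApoA1 heterozygous dual transgenic mice given 30 mg/Kg orally in corn oil (79.5%)/oleic acid (20%)/labrafil (0.5%); blood taken over an 8 h time course; serum tested ex vivo for CETP activity and in vivo serum HDL-c measured.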

Mus musculus [7] = assay: Increase in HDL-cholesterol level in transgenic mouse harboring human CETP/human ApoA1 gene at 30 mg/kg, po measured after 8 hrs; assay type: functional; procedure, shortened: as §1
[8] = Clearance in beagle dog at 1 mg/kg, iv and 3 mg/kg, po after 72 hrs; assay type: ADME, organism-based, Canis lupus familiaris; conditions: in vivo
[9] = Oral bioavailability in beagle dog at 3 mg/kg after 72 hrs; assay type: ADME, organism-based, Canis lupus familiaris; conditions: in vivo
cortisol synthase mRNA = assay: Induction of cortisol synthase mRNA level in human NCI-H295 cells by in vitro branched DNA method relative to control; assay type: cell-based; conditions: read-out: FC
Procedure, shortened: (§2)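 Human adrenal H295 cells were assayed in vitro. CYP11B2 (aldosterone synthase) and CYP11B1 (cortisol synthase) mRNA were quantified by branched DNA, and induction was expressed relative to untreated control.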

[10] = tested on: aldosterone synthase mRNA; assay: Induction of aldosterone synthase mRNA level in human NCI-H295 cells by in vitro branched DNA method relative to control; assay type: cell-based; conditions: read-out: FC; procedure, shortened: as §2
[11] = Induction of cortisol synthase mRNA level in human NCI-H295 cells by in vitro branched DNA method; assay type: cell-based

Row | SMILES | IC50 [3] [nM] | further results
1 | CCOC(=O)N1c2ccc(C(F)(F)F)cc2[C@@H](N(Cc2cc(C(F)(F)F)cc(C(F)(F)F)c2)C(=O)OC)C[C@H]1CC [TORCETRAPIB] |  | Activity [11]: Toxic
2 | CC(=O)N(Cc1cc(C(F)(F)F)cc(C(F)(F)F)c1)[C@H]1C[C@@H](C2CC2)N(C(=O)OC(C)C)c2ccc(C(F)(F)F)nc21 (racemic) | 980 | 
3 | CC[C@@H]1C[C@H](N(Cc2cc(C(F)(F)F)cc(C(F)(F)F)c2)c2noc(C)n2)c2nc(C(F)(F)F)ccc2N1C(=O)OC(C)C (racemic) | 74 | 
4 | CCC1CC(N(Cc2cc(C(F)(F)F)cc(C(F)(F)F)c2)C(C)=O)c2sccc2N1C(=O)OC(C)C (stereo not drawn) | 46000 | 
5 | CC[C@@H]1C[C@H](N(Cc2cc(C(F)(F)F)cc(C(F)(F)F)c2)C(C)=O)c2nc(Br)ccc2N1C(=O)OC(C)C (racemic) | 1300 | 
6 | CC[C@@H]1C[C@H](N(Cc2cc(C(F)(F)F)cc(C(F)(F)F)c2)c2nnn(C)n2)c2nc(C(F)(F)F)ccc2N1CCC(C)C | 825 | 
7 | CC[C@@H]1C[C@H](N(Cc2cc(C(F)(F)F)cc(C(F)(F)F)c2)C(C)=O)c2nc(N(C)C)ccc2N1C(=O)OC(C)C (racemic) | 948 | 
8 | CC[C@@H]1C[C@H](N(Cc2cc(C(F)(F)F)cc(C(F)(F)F)c2)c2cc(C)n[nH]2)c2nc(C(F)(F)F)ccc2N1C(=O)OC(C)C (racemic) | 203 | 
9 | CC[C@@H]1C[C@H](N(Cc2cc(C(F)(F)F)cc(C(F)(F)F)c2)c2nnn(C)n2)c2nc(N3CCCC3)ccc2N1C(=O)OC(C)C | 471 | 
10 | CC[C@@H]1C[C@H](N(Cc2cc(C(F)(F)F)cc(C(F)(F)F)c2)c2nnn(C)n2)c2nc(C(F)(F)F)ccc2N1C(=O)OCCN1CCN(C)CC1 | 5730 | 
11 | CC[C@@H]1C[C@H](N(C#N)Cc2cc(C(F)(F)F)cc(C(F)(F)F)c2)c2nc(C(F)(F)F)ccc2N1C(=O)OC(C)C (racemic) | > 5000 | 
12 | CC[C@@H]1C[C@H](N(Cc2cc(C(F)(F)F)cc(C(F)(F)F)c2)c2nnn(C)n2)c2nc(OC)ccc2N1C(=O)OC(C)C (racemic) | 134 | 
13 | CC[C@@H]1C[C@H](N(Cc2cc(C(F)(F)F)cc(C(F)(F)F)c2)c2nnn(C)n2)c2nc(C(F)(F)F)ccc2N1C(=O)OCCc1nn[nH]n1 | 488 | 
14 | CC(=O)N(Cc1cc(C(F)(F)F)cc(C(F)(F)F)c1)[C@H]1C[C@@H](C)N(C(=O)OC(C)C)c2ccc(C(F)(F)F)nc21 (racemic) | 1050 | 
15 | CC[C@H]1C[C@@H](N(Cc2cc(C(F)(F)F)cc(C(F)(F)F)c2)c2nnn(C)n2)c2nc(C)ccc2N1C(=O)OC(C)C | 50000 | 
16 | CC[C@@H]1C[C@H](N(Cc2cc(C(F)(F)F)cc(C(F)(F)F)c2)c2nnn[nH]2)c2nc(C(F)(F)F)ccc2N1C(=O)OC(C)C (racemic) | > 50000 | 
17 | CC[C@@H]1C[C@H](N(Cc2cc(C(F)(F)F)cc(C(F)(F)F)c2)c2nnn(C)n2)c2nc(C(F)(F)F)ccc2N1C(=O)OCCN1CCOCC1 | 2110 | 
18 | CC[C@@H]1C[C@H](N(Cc2cc(C(F)(F)F)cc(C(F)(F)F)c2)c2nnn(C)n2)c2nc(NC)ccc2N1C(=O)OC(C)C | 142 | 
19 | CCCC(=O)N1c2ccc(C(F)(F)F)nc2[C@@H](N(Cc2cc(C(F)(F)F)cc(C(F)(F)F)c2)c2nnn(C)n2)C[C@H]1CC | 114 | 
20 | CC[C@@H]1C[C@H](N(Cc2cc(C(F)(F)F)cc(C(F)(F)F)c2)c2nnn(C)n2)c2nc(C(F)(F)F)ccc2N1C(=O)OCC(C)(C)C(=O)O | 139 | 
21 | CC[C@@H]1C[C@H](N(Cc2cc(C(F)(F)F)cc(C(F)(F)F)c2)c2nnn(C)n2)c2nc(N3CCOCC3)ccc2N1C(=O)OC(C)C | 25000 | 

Continued, in another order:

Row | IC50 [3] [nM] | SMILES | further results
22 | 22 | CC[C@@H]1C[C@H](N(Cc2cc(C(F)(F)F)cc(C(F)(F)F)c2)c2nnn(C)n2)c2nc(C)ccc2N1C(=O)OC(C)C | clearance [1]: 2.2 mL/min/kg; clearance [2]: 16.4 mL/min/kg; bioavailability [4]: 18%; bioavailability [5]: 32%; inhibition in vivo at 30 mg/kg (Mus musculus [6]): 105%; Activity (Mus musculus [7]): 147.8%
23 | 23 | CC[C@@H]1C[C@H](N(Cc2cc(C(F)(F)F)cc(C(F)(F)F)c2)c2nnn(C)n2)c2nc(C(F)(F)F)ccc2N1C(=O)OC(C)C | clearance [1]: 0.7 mL/min/kg; clearance [2]: 5.5 mL/min/kg; clearance [8]: 1.5 mL/min/kg; bioavailability [4]: 31%; bioavailability [5]: 18%; bioavailability [9]: 49%; inhibition in vivo at 30 mg/kg (Mus musculus [6]): 91.6%; Activity (Mus musculus [7]): 134%; fold induction (cortisol synthase mRNA): 10; fold induction [10]: 10
24 | 26 | Cc1cc(C)c2c(c1)[C@@H](N(Cc1cc(C(F)(F)F)cc(C(F)(F)F)c1)c1nnn(C)n1)CCCN2C[C@H]1CC[C@H](C(=O)O)CC1 [EVACETRAPIB] | 
25 | 44 | CC[C@@H]1C[C@H](N(Cc2cc(C(F)(F)F)cc(C(F)(F)F)c2)c2nnn(CCO)n2)c2nc(C(F)(F)F)ccc2N1C(=O)OC(C)C (racemic) | 
26 | 24 | CCOC(=O)N1c2c(C)cc(C(F)(F)F)nc2[C@@H](N(Cc2cc(C(F)(F)F)cc(C(F)(F)F)c2)c2nnn(C)n2)C[C@H]1CC (racemic) | 
27 | 49 | CC[C@@H]1C[C@H](N(Cc2cc(C(F)(F)F)cc(C(F)(F)F)c2)c2nnn(C)n2)c2nc(C(F)(F)F)ccc2N1C(=O)OC(C)C (racemic) | 
28 | 72 | CC[C@@H]1C[C@H](N(Cc2cc(C(F)(F)F)cc(C(F)(F)F)c2)c2nnn(C)n2)c2nc(C(F)(F)F)ccc2N1C(=O)OC1CCN(C)CC1 | 
29 | 47 | CC[C@@H]1C[C@H](N(Cc2cc(C(F)(F)F)cc(C(F)(F)F)c2)c2nnn(C)n2)c2nc(Br)ccc2N1C(=O)OC(C)C (racemic) | 
30 | 20 | CC[C@@H]1C[C@H](N(Cc2cc(Cl)cc(C(F)(F)F)c2)c2nnn(C)n2)c2nc(C(F)(F)F)ccc2N1C(=O)OC(C)C | 
31 | 66 | CC[C@@H]1C[C@H](N(Cc2cc(C(F)(F)F)cc(C(F)(F)F)c2)c2nnn(C)n2)c2nc(C(F)(F)F)ccc2N1C(=O)OC1CCOCC1 | 
32 | 21 | CC[C@@H]1C[C@H](N(Cc2cc(C#N)cc(C(F)(F)F)c2)c2nnn(C)n2)c2nc(C)ccc2N1C(=O)OC(C)C | 
